High-throughput results deposited in PubChem by several laboratories.
The entries come from a sample that favours hits as a whole.
T cruzi repl = inhibitors of intracellular T. cruzi growth, primary screen, luminescence, NIH3T3 host cells; T. cruzi beta-gal in NIH3T3, 90 h; inhibition, % (test concentration not listed); hit rate 1.4% among 300,000; AID 1885, 2009;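 active means mean inhibition across valid replicates above about 55%, limit read from the data; inconclusive means mean below that limit but half or more replicates reach it; inactive means mean below it, under half of replicates reach it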;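 further: signal also drops with host cell toxicity which is not excluded here; higher percent means less beta-gal luminescence so fewer parasites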
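Material: NIH/3T3 host cells with β-galactosidase reporter T. cruzi; Input: 5,000 host fibroblasts per well; Medium: DMEM, 2% fetal bovine serum; Compound: 50 nL DMSO compound solution per well; Schedule: 3 h host attachment, then at least 90 h co-culture; Detection: luminescent β-galactosidase signal after 60 min lysis.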
MPTP block = mitochondrial permeability transition pore inhibitors, primary screen, biochemical, isolated mouse mitochondria, absorbance; hit rate 1.4% among 360,000; Ca2+ swelling absorbance, 30 min; inhibition, % at 10 µM;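 active means inhibition of 50% or more, scaled per plate between neutral and stimulator controls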
DTT redox prof = compounds producing H2O2 with reducing agent – biochemical, NIH compound library profiling, artefact control for MLSCN library redox annotation, primary screen | DTT-dependent redox cycling H2O2, phenol red/HRP absorbance; 100% = 100 µM peroxide control, 0% = buffer | activation, % at 10 µM | hit rate 0.03% among 200,000 | AID 878, 2007;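 active means activation of at least 50% relative to the plate's high and low controls in the primary single-dose screen; inactive means activation below 50%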;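 further: compound incubated with DTT at 0.8 mM final as the reducing agent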
Lmaj promast = Leishmania major promastigote growth inhibition, primary screen; AID 1063, 2008; inhibition, % at 10 µM; hit rate 9% among 200,000; Leishmania major promastigotes, resazurin fluorescence viability; in the data active means inhibition above about 50%;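 further: promastigotes grown with compound for 44 hours at 28 °C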
Hep lipid drop = inhibitors of hepatocyte lipid droplet formation, primary screen, imaging, high-throughput imaging, BODIPY stain. AML12 mouse hepatocytes, oleate lipid droplets. inhibition, % at 6.5 µM. hit rate 0.4% among 240,000. AID 1656, 2009;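 active means lipid droplet intensity inhibited by at least 50%, with more than 500 cells counted; inconclusive means wells with under 300 cells, treated as cytotoxic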
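System: AML12 hepatocytes (mouse). Probe or stimulus: oleic acid at 100 µM to induce lipid droplet formation. Times: overnight treatment with compound plus oleate. Detection: Image-based BODIPY and DAPI two-channel analysis. Evaluation: percent inhibition of filter-corrected integrated lipid droplet intensity per well.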
Of the large screens only hits and unclear results are named; the others gave an inactive call.

CN(C)c1ccc(CNCCC2CCOC(C)(C)C2)cc1 (centres undefined)	T cruzi repl 58.0, Lmaj promast 93.7 (no result: MPTP block)
Cc1cccnc1N(C(=O)Nc1ccccc1)C1=NCC(C)(C)S1	none (no result: Hep lipid drop)
c1ccc(C2=Nc3ccccc3OC2)cc1	Lmaj promast 69
CC1CN(C(=O)Nc2ccc3snnc3c2)c2ccccc21 (centres undefined)	Lmaj promast 51
Cc1ccc(S(=O)(=O)N(C)C)cc1NC(=S)N1CCc2ccccc21	none
Oc1ccc(Cl)cc1/C=C/c1ccc2cccc(O)c2n1	Lmaj promast 89
O=C(c1ccc(F)cc1)N(NC(=O)C(O)(c1ccccc1)c1ccccc1)c1ccccc1	Lmaj promast 65.9
OCC1(Cc2ccccc2)CCCN(C2CCCC2)C1 (centres undefined)	Lmaj promast 61
Cc1cc(Cl)ccc1NC(=O)CCC(=O)N/N=C/c1cc([N+](=O)[O-])ccc1O	Lmaj promast 92
Cc1cc(C(=O)N/N=C/c2ccc([N+](=O)[O-])s2)c2ccccc2n1	T cruzi repl 61 (no result: DTT redox prof, Lmaj promast)
O=C(NCCCCc1ccccc1)C1CC(c2ccccc2C(F)(F)F)=NO1 (centres undefined)	none (no result: DTT redox prof, Lmaj promast, Hep lipid drop)
COc1ccc(C(=O)NCC2(c3ccc(OC)c(OC)c3)CCCC2)cc1OC	none (no result: T cruzi repl, DTT redox prof, Lmaj promast, Hep lipid drop)
CCOC(=O)C1=C(C)N(c2ccc(C)c(C)c2)C(=O)/C1=C\c1ccco1	none (no result: Hep lipid drop)
CCOC(=O)C1(CCc2ccccc2)CCN(Cc2ccc(O)cc2)CC1	Lmaj promast 95
OCCNCCOCCOc1ccccc1-c1ccccc1	Lmaj promast 61.6
NS(=O)(=O)c1cccc(NC(=O)CSc2nnc3n2CCCCC3)c1	none (no result: T cruzi repl, DTT redox prof, Lmaj promast, Hep lipid drop)
CCS(=O)(=O)N1CCN(C(C)CCc2ccccc2)CC1 (centres undefined)	Lmaj promast 74.8
COc1ccc(C(C#N)Nc2ccccc2)cc1 (centres undefined)	none (no result: MPTP block)
CC(C)(C)c1cc(Cl)ccc1OCCn1ccnc1	T cruzi repl inconclusive (no result: DTT redox prof, Lmaj promast)
CCOC(=O)c1c(NC(=O)N/N=C/c2ccccc2OCC)sc(C(C)=O)c1C	T cruzi repl 68
CC1C2CC(C/C2=N/NC(=O)c2cccs2)C1(C)C (centres undefined)	Lmaj promast 95
O=C(OCC(=O)N1CCOCC1)c1cc(F)c(F)cc1Cl	none (no result: DTT redox prof, Lmaj promast)
CN1CCN(NC(=O)c2cc(-c3ccc(Cl)s3)nc3ccccc23)CC1	none (no result: DTT redox prof, Lmaj promast)
C=CCn1c(C)cc(C2=NNC(=NCc3ccccc3)SC2)c1C	none
CCC(C)(NC(=O)c1ccc2c(c1)OCO2)C(=O)NC1CCCCC1 (centres undefined)	none
CCOC(=O)C1CCCN(C(=O)c2ccc(OC)cc2)CC1 (centres undefined)	none (no result: T cruzi repl, DTT redox prof, Lmaj promast, Hep lipid drop)
CCC(=O)N1CCN(c2ccc(NC(=O)c3ccc([N+](=O)[O-])o3)cc2)CC1	T cruzi repl 72, Lmaj promast 100
CCOC(=O)N1CCC(N2CCCC(C(=O)c3cc(C)c(OC)c(C)c3)C2)CC1 (centres undefined)	Lmaj promast 92.8
CCOC(=O)c1c(NC(=O)COC(=O)C2CC2C)sc(C)c1C (centres undefined)	none
COc1ccc(-c2nn(C)c(=O)c3ccccc23)cc1NC(=O)Cn1nc(C)c2ccccc2c1=O	T cruzi repl 73.6, Lmaj promast 99.5
COc1ccccc1N1CCN(CC(=O)Nc2c(C)n(C)n(-c3ccccc3)c2=O)CC1	none
CNc1nc(SC)nc2ccccc12	none
CC(OCC(O)CN(C)CCOc1ccccc1)c1ccc(Cl)cc1 (centres undefined)	Lmaj promast 99.0 (no result: Hep lipid drop)
O=C(Nc1ccncc1)Nc1ccncc1	none
CCn1c(=O)c(C(=O)CN2CCN(S(=O)(=O)c3ccc(C)cc3C)CC2)c(N)n(Cc2ccccc2)c1=O	Lmaj promast 57.9
CCN(CC)C(=O)c1nc(-c2cccc3ccccc23)no1	none (no result: T cruzi repl, DTT redox prof, Lmaj promast, Hep lipid drop)
O=C(c1ccc([N+](=O)[O-])s1)N1CCc2ccccc2C1	T cruzi repl 84.0, Lmaj promast 94.2
CCOC(=O)Cc1csc(NC(=O)CSc2nnc3ccccn23)n1	none
COC(=O)[C@@]1(Cc2ccccc2)[C@@H]2C(=CC(=O)[C@H]2CC(=O)C(=O)N(C)C)CN1C(=O)c1ccccc1	Lmaj promast 100
CCOC(=O)N1CCN(CC(O)COc2ccc3c(c2)CCC3)CC1 (centres undefined)	none (no result: DTT redox prof, Lmaj promast)
Cc1ccc(C(=O)C[n+]2cc(-c3ccc(C)cc3)n3c2CCCCC3)cc1	T cruzi repl 69, Lmaj promast 100 (no result: Hep lipid drop)
CCOc1cc(CN2CCCC(N3CCc4ccccc4C3)C2)ccc1O (centres undefined)	none (no result: DTT redox prof, Lmaj promast)
CCN1CCCC1CNC(=O)c1ccccc1Cl (centres undefined)	none
CC(C)C(NC(=O)c1c(F)cccc1F)C(=O)N1CCN(c2ncccn2)CC1 (centres undefined)	none (no result: T cruzi repl, DTT redox prof, Lmaj promast, Hep lipid drop)
Cc1ccc(S(=O)(=O)N(CC(O)CN(C)C)c2ccccc2)cc1 (centres undefined)	none
O=C(OCc1ccccc1)N1CCCC1/C=C/CN1CCOCC1 (centres undefined)	Lmaj promast 82
Cc1ccc2nc(SCC(=O)c3ccc4c(c3)OCO4)[nH]c2c1	Lmaj promast 84 (no result: Hep lipid drop)
CC(C)NCCCCOc1ccc(Br)cc1Cl	Lmaj promast 99
Cc1cc(-c2ccccc2)nc(Cl)c1C#N	Lmaj promast 70
COc1ccc(CCNC(=O)C(=O)NCC2OCCN2S(=O)(=O)c2cccs2)cc1 (centres undefined)	none (no result: DTT redox prof, Lmaj promast)
Cc1cc([N+](=O)[O-])nn1CCCC(=O)Nc1sc2c(c1C(N)=O)CCC(C)C2 (centres undefined)	Lmaj promast 69
O=C(NCC1CCCN(Cc2ccc3nonc3c2)C1)c1cccc(C(F)(F)F)c1 (centres undefined)	T cruzi repl 57.6, Lmaj promast 87.0
O=C(Nc1cccc2oc(=O)ccc12)c1ccc([N+](=O)[O-])cc1[N+](=O)[O-]	Lmaj promast 97.5
O=C(NCCO)C(=O)NCC1OCCCN1S(=O)(=O)c1cc(F)ccc1F (centres undefined)	none (no result: DTT redox prof, Lmaj promast)
CN1CCN(c2nc(-c3ccco3)cc(C(F)(F)F)n2)CC1	none
OCC1(Cc2ccccc2Cl)CCN(C/C=C/c2ccccc2)CC1	Lmaj promast 88
O=C(Nc1nnc(C2CC2)o1)c1ccc(S(=O)(=O)N2CCCc3ccccc32)cc1	T cruzi repl 59, Lmaj promast 99 (no result: Hep lipid drop)
C=CCN1C(=O)C(CC(=O)Nc2ccc(OCCC)cc2)N(CCCN2CCN(Cc3ccccc3)CC2)C1=S (centres undefined)	T cruzi repl 67.4, Lmaj promast 99.7
CCc1occc(=O)c1Oc1cc(NN2CCCCC2)c([N+](=O)[O-])cc1[N+](=O)[O-]	none (no result: DTT redox prof, Lmaj promast)
COc1ccccc1NS(=O)(=O)c1cc(NC(=O)C2CC2)ccc1N1CCOCC1	Lmaj promast 87.7 (no result: MPTP block)
CN(C)C(=O)CSc1nnc(-c2ccc(F)cc2)c2ccccc12	none (no result: DTT redox prof, Lmaj promast)
CCCn1cnnc1CNC(=O)[C@H]1O[C@@H](n2cnc3c(N)ncnc32)[C@H](O)[C@@H]1O	none (no result: T cruzi repl, DTT redox prof, Lmaj promast, Hep lipid drop)
COc1ccc(NC(=O)c2cccc(Oc3ccc([N+](=O)[O-])cc3Cl)c2)cc1	none
Cc1ccc(S(=O)(=O)N(C)c2ccc(OCC(=O)Nc3nnc(C4CC4)s3)cc2)cc1	Lmaj promast 95.5
O=C(NCCN1CCOCC1)c1cc([N+](=O)[O-])ccc1Cl	none (no result: DTT redox prof, Lmaj promast)
COc1ccc(NC(=O)c2cc3ccccc3cc2OC)cc1	none (no result: DTT redox prof, Lmaj promast)
CC(C)CC(=O)NC(c1cccs1)c1ccc2cccnc2c1O (centres undefined)	T cruzi repl 60, Lmaj promast 100
CN1CC(c2ccccc2)C2(SC(=S)N(Cc3ccco3)C2=O)C12C(=O)Nc1ccccc12 (centres undefined)	Lmaj promast 98
O=C(/C=C/Nc1ccc(Oc2ccccc2)cc1)c1ccco1	none
Cc1ccc(C2C3=C(CC(C)(C)CC3=O)Nc3onc(C)c32)cc1 (centres undefined)	Lmaj promast 53
COc1ccc(/C=N/N2CCN(C)CC2)cc1O	none
